Activity calls are given as the source filed them. The calls are words filed in the database; no cut-off is given here.
Legend:
[1] = biological target: T1, Estrogen receptor (Homo sapiens, UniProt P03372); test: Binding affinity to recombinant His-tagged ERalpha LBD (307 to 554 residue) (unknown origin) expressed in Escherichia coli preincubated for 15 mins followed by ligand addition and measured after 1 hr by fluorescent polarization assay
T1 sequence (P03372 whole entry): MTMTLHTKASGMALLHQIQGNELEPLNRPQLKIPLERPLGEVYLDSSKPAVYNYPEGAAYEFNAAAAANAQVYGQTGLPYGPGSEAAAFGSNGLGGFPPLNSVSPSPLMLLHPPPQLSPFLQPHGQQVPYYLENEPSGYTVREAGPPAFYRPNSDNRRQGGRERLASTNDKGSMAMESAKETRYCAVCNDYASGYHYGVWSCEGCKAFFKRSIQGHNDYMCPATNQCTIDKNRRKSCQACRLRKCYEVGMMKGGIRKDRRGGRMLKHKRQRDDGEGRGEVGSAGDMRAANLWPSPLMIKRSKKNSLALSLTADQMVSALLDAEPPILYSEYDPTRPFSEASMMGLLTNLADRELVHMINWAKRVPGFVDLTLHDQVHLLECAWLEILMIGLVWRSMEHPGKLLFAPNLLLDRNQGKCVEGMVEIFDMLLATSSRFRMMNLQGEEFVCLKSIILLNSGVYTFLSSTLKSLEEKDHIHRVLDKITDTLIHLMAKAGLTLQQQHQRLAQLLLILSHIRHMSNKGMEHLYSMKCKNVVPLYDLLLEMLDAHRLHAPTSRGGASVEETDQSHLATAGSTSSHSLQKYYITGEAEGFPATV
Outline: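 ERα LBD (aa 307–554), WT or D538G, S463P, Y537S, with N-terminal Avi-Tev-His tag, expressed in E. coli T7 Express (20 °C, 12 h, IPTG). Purified by Ni-NTA then size exclusion. Compound preincubated with protein 15 min, fluorescent ligand added, 1 h at room temperature. FP read ex 485/em 535 nm; duplicate runs averaged.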

[2] = system: MCF7; test: Antiproliferative activity against human MCF7 cells assessed as growth inhibition preincubated with estradiol for 30 mins followed by compound addition and measured after 7 days by CellTiter-Glo assay; assay type: functional; conditions: MCF7, 168 h, time 7 day
Outline: (§1)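 MCF7 cells seeded in hormone-deprived media for 72 h. All wells except minimum-signal controls received 0.1 nM estradiol for 30 min, then compound in a 10-point dose series. Incubated 7 days at 37 °C, 5% CO2; ATP content read by CellTiter-Glo 2.0. Duplicate runs averaged.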

[3] = biological target: T1, Estrogen receptor; test: Induction of ERalpha degradation in human MCF7 cells assessed as decrease in ERalpha protein expression incubated for 48 hrs by Western blot analysis; assay type: cell-based
[4] = system: MCF7; test: Antiproliferative activity against human MCF7 cells assessed as reduction in cell viability preincubated with estradiol for 30 mins followed by compound addition and measured after 7 days by CellTiter-Glo assay; assay type: functional, cell-based; outline: as §1
[5] = biological target: T2, Estrogen receptor (Homo sapiens) (UniProt P03372); test: Induction of ERalpha degradation in human MCF7 cells assessed as reduction in ERalpha expression at 1 uM after 2 hrs by Western blotting analysis; assay type: cell-based
T2 sequence (whole entry): T1 sequence (P03372 whole entry)
Outline: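 MCF7 cells in hormone-deprived media (agonist mode) or full-serum media (antagonist mode) were treated with 1 μM compound over a 48 h time course. Cells were lysed and ERα was detected by western blot, with tubulin as the normalizer.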

[6] = biological target: T1, Estrogen receptor; test: Induction of ERalpha degradation in human MCF7 cells assessed as decrease in ERalpha protein expression incubated for 48 hrs in presence of VHL298 by Western blotting analysis; assay type: cell-based
Outline: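 MCF7 in-cell western for ERα normalized to tubulin after dose titration co-treated with VHL298 at 5 μM, 48 h total treatment before collection.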

[7] = biological target: T2, Estrogen receptor (Homo sapiens); test: Induction of ERalpha degradation in human T47D cells assessed as decrease in ERalpha protein expression incubated for 24 hrs by Western blotting analysis; assay type: cell-based
Outline: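 T47D cells were treated with increasing doses for 24 h. Lysates were western blotted with rabbit anti-ERα, and actin served as the loading control. DC50 was read from the dose series.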

[8] = system: MCF7; test: Antiproliferative activity against human MCF7 cells assessed as growth inhibition incubated for 7 days by CellTiter-Glo assay; assay type: functional; conditions: MCF7, 168 h, time 7 day
Outline: (§2)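 Breast lines from ATCC, maintained in ATCC-specified media, treated with increasing compound doses in full-serum (complete) media for 7 days. Relative cell number measured by CellTiter-Glo ATP read-out.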

[9] = system: T47D; test: Antiproliferative activity against human T47D cells assessed as growth inhibition incubated for 7 days by CellTiter-Glo assay; assay type: functional; conditions: 168 h, time 7 day; outline: as §2
[10] = system: ZR-75-1; test: Antiproliferative activity against human ZR-75-1 cells assessed as growth inhibition incubated for 7 days by CellTiter-Glo assay; assay type: functional; conditions: ZR-75-1, 168 h, time 7 day; outline: as §2
[11] = Microsomal stability in human liver microsomes assessed as intrinsic clearance measured upto 60 mins; assay type: ADME, Microsome; conditions: read-out: CLH
Outline: (§3)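 Compounds at 2 μM final incubated with pooled human or male mouse liver microsomes. Percent remaining measured at 0, 15, 30, 45 and 60 min and used to calculate in vitro half-life.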

[12] = Microsomal stability in mouse liver microsomes assessed as intrinsic clearance measured upto 60 mins; assay type: ADME, Microsome; conditions: read-out: CLH; outline: as §3
[13] = Toxicity in CD1 mouse xenografted with human MCF7 cells assessed as change in body weight at 10 mg/kg, sc administered once daily for 28 days; assay type: organism-based; conditions: in vivo, 672 h, time 28 day
Outline: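 Mice implanted with 17β-estradiol pellets (0.18 mg) 2 days before sc right-flank inoculation of 10×10^6 MCF-7 cells in PBS/Matrigel (50:50). Randomized at mean tumor 165 mm³, 8 per group. Dosed 10 mg/kg sc qd; fulvestrant reference 3 mg/mouse sc weekly. Caliper measurements twice weekly, V = 0.5a×b². TGI from medians. Body weight recorded before each dosing.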

[14] = Drug uptake in CD1 mouse plasma xenografted with human MCF7 cells 10 mg/kg, sc measured after 3 hrs post last dose; conditions: in vivo

IC50 [1]: 53 nM | GI50 [2]: 30 nM | DC50 [3]: 6 nM | EC50 [4]: 14 nM | Activity [5]: Active | DC50 [6]: 14 nM | Activity [7]: Active | GI50 [8]: 13.8 nM | GI50 [9]: 171 nM | microsomal CLint [11]: 59 µL/min/mg | microsomal CLint [12]: 249 µL/min/mg | Drug uptake [14]: Active
Structure (SMILES): Cc1ncsc1-c1ccc([C@@H](C)NC(=O)[C@@H]2C[C@@H](O)CN2C(=O)[C@H](NC(=O)COCCOCc2cn(CCOc3ccc(N(Cc4cccc(O)c4Cl)CC4(c5ccccc5F)CCCC4)cc3)nn2)C(C)(C)C)cc1
GI50 [10]: 40.9 nM | Activity [13]: Non-Toxic
